Test results as given in publication PMC12135072 (RSC Medicinal Chemistry, 2025).

Key:
MCF7 cell line = assay: γH2AX labelling for DNA double-strand breaks; type: cell-based; conditions: compounds at IC50, etoposide 10 μM
How it was run: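 To detect DNA double-strand breaks, MCF7 cells were exposed to the test compounds for 24 and 48 h, with etoposide as the positive control and 0.1% DMSO as the vehicle. γH2AX labelling was quantified by flow cytometry. n = 3; two-way ANOVA with Tukey's test.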

MCF7 spheroids = assay: Spheroid formation assay; type: cell-based; conditions: 72 hours of treatment
How it was run: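 Agar was liquefied in normal saline, sterilized and cast into 3D molds, which were rinsed with culture medium. MCF7 cells were seeded onto the molds and left 20 min to adhere, then medium with varied test-compound concentrations was added. Spheroid dimensions were tracked by live-cell imaging and compared with untreated controls.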

[1] = system: A549 (ATCC – CCL-185, lung carcinoma); assay: MTT cell viability assay, A549; type: cell-based; conditions: Homo sapiens, A549, read-out: IC50 A549
MCF-7 cells = assay: Colony formation assay; type: cell-based
[2] = system: MCF7 (ATCC – HTB-22, breast carcinoma); assay: MTT cell viability assay, MCF7; type: cell-based; conditions: for IC50: Homo sapiens, MCF7, read-out: IC50 MCF7; for higher potency compared to previously reported fused pyran derivative III: MCF7 IC50 versus III
MCF7 breast cancer cells = assay: Apoptosis, annexin V staining and flow cytometry; type: cell-based
How it was run: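 MCF7 cells were exposed to the test compounds for 24 or 48 h, with etoposide (10 μM) as the positive control and 0.1% DMSO as the untreated control. Cells were stained with annexin V and analysed by flow cytometry into live, early apoptotic and late apoptotic fractions.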

[3] = system: MRC5 (ATCC – CCL-171, human diploid fibroblast cell line); assay: cells; conditions: MRC5, read-out: IC50 MRC5
[4] = system: MRC5 (ATCC – CCL-171, human diploid fibroblast cell line)
MCF7 cells = assay: Cell cycle analysis; type: cell-based; conditions: for S phase population / cells in G1 phase / cells in G2 (G2/M) phase: MCF7, 24 hours; for S phase population: compounds at IC50
How it was run: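 MCF7 cells were treated with the test compounds for 24 and 48 h, with etoposide as the positive control and 0.1% DMSO as the vehicle. Cells were stained with propidium iodide and their G1, S and G2 distribution was read by flow cytometry. n = 3; two-way ANOVA with Tukey's test.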

[5] = system: HCT116 (ATCC – CCL-247, colon carcinoma); assay: MTT cell viability assay, HCT116; type: cell-based; conditions: Homo sapiens, HCT-116, read-out: IC50 HCT116
[6] = system: chorioallantoic membrane (CAM) blood vessel formation; assay: Ex ovo chorioallantoic membrane; type: in vivo, chicken; conditions: concentration-dependent, over time
[7] = MCF7, 24 hours, compounds at IC50
[8] = MCF7, 24 hours, compounds at IC50, etoposide 10 μM
[9] = MCF7, 48 hours, compounds at IC50, etoposide 10 μM
[10] = MCF7, 48 hours, compounds at IC50, ETP 10 μM

Compound: Cc1nccn1-c1ccc(C2C(C#N)=C(N)OC3=C2C(=O)CC(C)(C)C3)cc1 (centres unmarked) [Compound 8a, 2-Amino-7,7-dimethyl-4-(4-(2-methyl-1H-imidazol-1-yl)phenyl)-5-oxo-5,6,7,8-tetrahydro-4H-chromene-3-carbonitrile]
- γH2AX levels (MCF7 cell line; MCF7, 24 hours): 2.89 ± 0.99
- γH2AX levels (MCF7 cell line; MCF7, 48 hours): 20.3 ± 2.74
- spheroid size versus untreated control (MCF7 spheroids): pronounced reduction in size
- IC50 [1]: 111 ± 4.91 µM
- percentage of colony formation (MCF-7 cells; MCF-7, compound at IC10): 94.3 ± 4.04%
- percentage of colony formation (MCF-7 cells; MCF-7, compound at IC50): 74.3 ± 2.08%
- percentage of colony formation (MCF-7 cells; MCF-7, compound at IC90): 5.67 ± 4.04%
- IC50 [2]: 8.24 ± 0.19 µM
- higher potency compared to previously reported fused pyran derivative III [2]: 1.5 fold
- live cells (MCF7 breast cancer cells; [7]): 86.4 ± 0.15%
- early apoptotic cells (MCF7 breast cancer cells; [8]): 4.27 ± 0.20%
- late apoptotic cells (MCF7 breast cancer cells; [8]): 7.6 ± 0.01%
- early apoptotic cells (MCF7 breast cancer cells; [9]): 5.89 ± 0.20%
- late apoptotic cells (MCF7 breast cancer cells; [9]): 6.17 ± 0.13%
- IC50 [3]: > 200 µM
- toxicity to MRC5 (MCR5) cells [4]: nontoxic
- S phase population (MCF7 cells): 21.11 ± 3.39%
- cells in G1 phase (MCF7 cells; compounds at IC50, ETP 10 μM): 37.08 ± 5.07%
- cells in G2 (G2/M) phase (MCF7 cells; compounds at IC50, ETP 10 μM): 30.63 ± 4.35%
- G1 phase population (MCF7 cells; [10]): 47.08 ± 0.6%
- IC50 [5]: 143 ± 6.35 µM
- new blood vessel formation versus untreated controls [6]: significant reduction in new blood vessel formation

Compound: Cc1cn(-c2ccc(C3C(C#N)=C(N)OC4=C3C(=O)CC(C)(C)C4)cc2)cn1 (centres unmarked) [Compound 8b, 2-Amino-7,7-dimethyl-4-(4-(4-methyl-1H-imidazol-1-yl)phenyl)-5-oxo-5,6,7,8-tetrahydro-4H-chromene-3-carbonitrile]
- γH2AX levels (MCF7 cell line; MCF7, 24 hours): 4.71 ± 0.75
- γH2AX levels (MCF7 cell line; MCF7, 48 hours): 21.62 ± 3.38
- spheroid size versus untreated control (MCF7 spheroids): marked reduction in size
- IC50 [1]: 110 ± 4.94 µM
- percentage of colony formation (MCF-7 cells; MCF-7, compound at IC10): 97.7 ± 1.53%
- percentage of colony formation (MCF-7 cells; MCF-7, compound at IC50): 76 ± 2.65%
- percentage of colony formation (MCF-7 cells; MCF-7, compound at IC90): 15 ± 5%
- IC50 [2]: 4.22 ± 0.81 µM
- higher potency compared to previously reported fused pyran derivative III [2]: 3 fold
- live cells (MCF7 breast cancer cells; [7]): 87.55 ± 0.08%
- early apoptotic cells (MCF7 breast cancer cells; [8]): 2.66 ± 0.12%
- late apoptotic cells (MCF7 breast cancer cells; [8]): 7.87 ± 0.02%
- debris/dead cells (MCF7 breast cancer cells; MCF7, 48 hours, compound at IC50): 0.82 ± 0.30%
- early apoptotic cells (MCF7 breast cancer cells; [9]): 5.27 ± 0.13%
- late apoptotic cells (MCF7 breast cancer cells; [9]): 9.46 ± 0.22%
- live cells (MCF7 breast cancer cells; [9]): 84.45 ± 0.64%
- IC50 [3]: > 200 µM
- toxicity to MRC5 (MCR5) cells [4]: nontoxic
- S phase population (MCF7 cells): 15.11 ± 2.59%
- cells in G1 phase (MCF7 cells; compounds at IC50, ETP 10 μM): 41.59 ± 7.44%
- cells in G2 (G2/M) phase (MCF7 cells; compounds at IC50, ETP 10 μM): 30.79 ± 5.11%
- G1 phase population (MCF7 cells; [10]): 45.22 ± 0.82%
- G2 (G2/M) phase population (MCF7 cells; [10]): 28.83 ± 0.52%
- IC50 [5]: 129 ± 5.79 µM
- new blood vessel formation versus untreated controls [6]: significant reduction in new blood vessel formation
